Among the data in ChEMBL document CHEMBL1155224, “Discovery of new inhibitors of resistant Streptococcus pneumoniae penicillin binding protein (PBP) 2x by structure-based virtual screening” (J Med Chem, 2009) are Activity values, retold here.

Residue numbers refer to the chain shown, from its start. Active and inactive are the calls of the source. The rule behind the calls is not given here.

Test [1] addresses T1, Penicillin-binding protein 2X (Streptococcus pneumoniae R6) (UniProt P59676).
T1 sequence (whole entry): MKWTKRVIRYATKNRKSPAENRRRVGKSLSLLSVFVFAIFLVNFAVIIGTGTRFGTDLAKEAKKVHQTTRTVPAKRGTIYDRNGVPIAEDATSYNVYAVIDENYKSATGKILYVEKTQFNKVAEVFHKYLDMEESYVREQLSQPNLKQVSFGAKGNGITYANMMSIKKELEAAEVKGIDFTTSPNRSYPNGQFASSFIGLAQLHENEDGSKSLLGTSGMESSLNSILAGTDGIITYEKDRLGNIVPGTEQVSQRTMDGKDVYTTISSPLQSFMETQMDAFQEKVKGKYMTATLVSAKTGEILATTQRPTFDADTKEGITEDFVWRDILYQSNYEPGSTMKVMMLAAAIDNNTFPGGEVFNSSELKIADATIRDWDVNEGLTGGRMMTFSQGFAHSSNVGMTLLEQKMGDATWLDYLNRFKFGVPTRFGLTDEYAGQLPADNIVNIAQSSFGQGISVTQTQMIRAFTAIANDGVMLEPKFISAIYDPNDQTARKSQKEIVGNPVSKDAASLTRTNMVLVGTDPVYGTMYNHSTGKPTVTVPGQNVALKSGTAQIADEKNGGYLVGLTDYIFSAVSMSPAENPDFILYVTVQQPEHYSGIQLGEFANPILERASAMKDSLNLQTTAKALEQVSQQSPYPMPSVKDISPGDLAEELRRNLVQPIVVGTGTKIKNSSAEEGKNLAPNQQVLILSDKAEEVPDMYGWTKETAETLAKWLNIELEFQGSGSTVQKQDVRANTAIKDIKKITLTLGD
As to the kind of experiment: Inhibition of penicillin-sensitive Streptococcus pneumoniae R6 PBP2X preincubated for 1 hr before addition of substrate (R)-[2-(benzoylamino)propionylsulfanyl]acetic acid. The method in brief:
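Compounds taken from 100 mM DMF stocks (1% DMF final) and preincubated with 0.09 μM R6-PBP2x in 10 mM sodium phosphate pH 7.0 with 0.01 mg/mL BSA, 60 min, 25 °C. Spontaneous hydrolysis without enzyme measured. Triplicates. IC50 fitted from residual activity versus decreasing inhibitor concentration, with 0.01% Triton X-100.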

Test [2] deals with T2, Penicillin-binding protein 2x (Streptococcus pneumoniae serotype 4 (strain ATCC BAA-334 / TIGR4)) (UniProt P14677).
T2 sequence (whole entry): T1 sequence (whole entry) with M385T
As to the kind of experiment: Inhibition of penicillin-resistant Streptococcus pneumoniae 5204 PBP2X preincubated for 4 hrs before addition of substrate (R)-[2-(benzoylamino)propionylsulfanyl]acetic acid. An outline of the steps: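 0.6 μM 5204-PBP2x preincubated 4 h at 25 °C with inhibitor in 10 mM sodium phosphate pH 7.0, 70 mM D-alanine, 0.01 mg/mL BSA, 1% DMF, 0.01% Triton X-100. Assays were run in triplicate, and IC50 was fitted from residual activity versus decreasing inhibitor concentrations.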

As for `COc1c(N2CCNC(C)C2)c(F)cc2c(=O)c(C(=O)O)cn(C3CC3)c12` (stereo unspecified), the result in test [1] and in test [2] was Active.

With `CCO/N=C(\C(=O)N[C@@H]1C(=O)N2C(C(=O)[O-])=C(C[n+]3cccc4c3ncn4CCCNC)CS[C@H]12)c1nsc(N)n1`, the outcome in test [1] and in test [2] was Active.

As to `O=C(Cc1cccs1)N[C@@H]1C(=O)N2C(C(=O)O)=C(/C=C/c3ccc([N+](=O)[O-])cc3[N+](=O)[O-])CS[C@H]12`, the result in test [1] and in test [2] was Active.

Turning to `CO/N=C(\C(=O)N[C@@H]1C(=O)N2C(C(=O)OCOC(=O)C(C)(C)C)=C(/C=C\c3scnc3C)CS[C@H]12)c1csc(N)n1`, the result in test [1] and in test [2] was Active.

On to `CC(NC(=O)C(C)NC(=O)CCCCCN)C(=O)O` (stereo unspecified), for which the outcome in test [1] and in test [2] was inactive.

As for `CO[C@H]1CCC[C@H]2C1=C(C(=O)O)N1C(=O)[C@H]([C@@H](C)O)[C@@H]21`, the result in test [1] and in test [2] was Active.

In the case of `CC/C=C(\C(=O)N[C@@H]1C(=O)N2C(C(=O)O)=C(COC(N)=O)CS[C@H]12)c1csc(N)n1`, the outcome in test [1] and in test [2] was Active.

With `O=C(O)c1cc(-c2ccc(/C=C3\S/C(=N\c4ccccc4)N(c4ccccc4)C3=O)o2)ccc1Cl`, the outcome in test [1] and in test [2] was inactive.

As to `C[C@H]1NCc2cc(-c3ccc4c(=O)c(C(=O)O)cn(C5CC5)c4c3OC(F)F)ccc21`, the result in test [1] and in test [2] was Active.

For `CC(=O)NC1CON(C2(C(=O)O)CCC(=O)O2)C1=O` (stereo unspecified), the outcome in test [1] and in test [2] was Active.

Take `CC1(C)S[C@@H]2[C@H](NC(=O)[C@H](N)c3ccc(O)cc3)C(=O)N2[C@H]1C(=O)O`: the outcome in test [1] and in test [2] was Active.

In the case of `C[C@@H](O)[C@H]1C(=O)N2C(C(=O)O)=C(S[C@@H]3CN[C@H](C(=O)N(C)C)C3)[C@H](C)[C@H]12`, the outcome in test [1] and in test [2] was Active.

In the case of `C[C@@H](O)[C@H]1C(=O)N2C(C(=O)O)=C(SCCNC=N)C[C@H]12`, the result in test [1] and in test [2] was Active.

As for `CCO/N=C(\C(=O)NC1C(=O)N2C(C(=O)[O-])=CC(/C=C/Sc3cc[n+](C)cc3)SC12)c1nsc(N)n1` (stereo unspecified), the outcome in test [1] and in test [2] was Active.

Turning to `CC=CC1=C(C(=O)O)N2C(=O)[C@@H](NC(=O)[C@H](N)c3ccc(O)cc3)[C@H]2SC1`, the result in test [1] and in test [2] was Active.

As to `CC(=O)C[n+]1ccc(SCC2=C(C(=O)[O-])N3C(=O)[C@@H](NC(=O)/C(=N/OC4CCCC4)c4csc(N)n4)[C@H]3SC2)cc1`, the result in test [1] and in test [2] was Active.

For the compound `CCn1c2ccccc2c2cc(/C=C3\S/C(=N\c4ccccc4)N(C(C(=O)O)c4ccccc4)C3=O)ccc21` (stereo unspecified), the outcome in test [1] and in test [2] was inactive.

In the case of `N[C@@H](C(=O)N[C@@H]1C(=O)N2C(C(=O)O)=C(Cl)CS[C@H]12)c1ccccc1`, the result in test [1] and in test [2] was Active.

For the compound `CO/N=C(\C(=O)N[C@@H]1C(=O)N2C(C(=O)O)=C(COC(N)=O)CS[C@H]12)c1ccco1`, the outcome in test [1] and in test [2] was Active.

Turning to `O=C(COc1ccccc1)N[C@H]1CON([C@@]2(C(=O)O)CCC(=O)O2)C1=O`, the outcome in test [1] and in test [2] was Active.

On to `Nc1nc(/C(=N/O)C(=O)N[C@@H]2C(=O)N3C(C(=O)O)=C(/C=C4\CCN([C@@H]5CCNC5)C4=O)CS[C@H]23)ns1`, for which the outcome in test [1] and in test [2] was Active.

As for `CC(=N)N1CC[C@H](SC2=C(C(=O)O)N3C(=O)[C@H]([C@@H](C)O)[C@H]3C2)C1`, the result in test [1] and in test [2] was Active.

On to `C[C@@H](O)[C@H]1C(=O)N2C(C(=O)[O-])=C(SC3Cn4cnc[n+]4C3)[C@H](C)[C@H]12` (stereo partly specified), for which the outcome in test [1] and in test [2] was Active.

`CCC1C(=O)N2CC1CC(OC)=C2C(=O)O` (stereo unspecified): the result in test [1] and in test [2] was Active.

With `CCn1c2ccccc2c2cc(/C=C3\S/C(=N\c4ccccc4)N(C(C(=O)O)C(C)C)C3=O)ccc21` (stereo unspecified), the result in test [1] and in test [2] was inactive.

Regarding `CO/N=C(\C(=O)N[C@@H]1C(=O)N2C(C(=O)O)=C(CSc3nc(=O)c(O)nn3C)CS[C@H]12)c1csc(N)n1`, the result in test [1] and in test [2] was Active.

As for `C[C@@H](NC(=O)c1ccccc1)C(=O)SCC(=O)O`, the outcome in test [1] and in test [2] was Active.

On to `C=CC1=C(C(=O)O)N2C(=O)[C@@H](NC(=O)/C(=N\O)c3csc(N)n3)[C@H]2SC1`, for which the result in test [1] and in test [2] was Active.

For `CC(=O)OCC1=C(C(=O)O)N2C(=O)[C@@H](NC(=O)Cc3cccs3)[C@H]2SC1`, the result in test [1] and in test [2] was Active.

Turning to `CC1(C)S[C@@H]2[C@H](NC(=O)[C@H](N)c3ccccc3)C(=O)N2[C@H]1C(=O)O`, the outcome in test [1] and in test [2] was Active.

`N[C@@H](C(=O)N[C@@H]1C(=O)N2C(C(=O)O)=C(Cl)CC[C@H]12)c1ccccc1`: the outcome in test [1] and in test [2] was Active.

As to `COCC1=C(C(=O)O)N2C(=O)[C@@H](NC(=O)/C(=N\OC)c3csc(N)n3)[C@H]2SC1`, the result in test [1] and in test [2] was Active.

In the case of `Nc1cc(SCSC2=C(C(=O)O)N3C(=O)[C@@H](NC(=O)/C(=N/O)c4nc(N)sc4Cl)[C@H]3SC2)nc(N)n1`, the outcome in test [1] and in test [2] was Active.

As to `C[C@@H](O)[C@H]1C(=O)N2C(C(=O)O)=C(SC3CN(C4=NCCS4)C3)[C@H](C)[C@H]12`, the outcome in test [1] and in test [2] was Active.

Take `Cc1cc(SCC2=C(C(=O)[O-])N3C[C@@H](NC(=O)CSc4c(Cl)cc(/C=C/C(=O)NCC(=O)[O-])cc4Cl)[C@H]3SC2)cc(C)[n+]1CCC[N+]1(C)CCOCC1`: the result in test [1] and in test [2] was Active.

For `NCCSCc1cnccc1SC1=C(C(=O)O)N2C(=O)[C@@H](NC(=O)/C(=N\O)c3nc(N)sc3Cl)[C@H]2SC1`, the outcome in test [1] and in test [2] was Active.

For `CCn1c2ccccc2c2cc(/C=C3\S/C(=N\C(Cc4ccccc4)C(=O)O)N(c4ccccc4)C3=O)ccc21` (stereo unspecified), the result in test [1] and in test [2] was inactive.

As for `C[C@@H](O)[C@H]1C(=O)N2C(C(=O)O)=C([C@H]3CCCO3)S[C@H]12`, the result in test [1] and in test [2] was Active.
